Assay results as given in ChEMBL document CHEMBL4308855, “Synthesis, in vitro and in vivo evaluation of 2-aryl-4H-chromene and 3-aryl-1H-benzo[f]chromene derivatives as novel α-glucosidase inhibitors” (Bioorg Med Chem Lett, 2019).
Active and inactive are the calls of the source. The calls are words filed in the database; no cut-off is given here.

Columns and labels:
[1] = Inhibition of Saccharomyces cerevisiae alpha-glucosidase using […] preincubated for 5 mins followed by substrate addition and measured after 15 mins; conditions: in the assay text read “p-nitrophenyl alpha-D-glucopyranoside” for “p-nitrophenyl beta-D-glucopyranoside”
In short: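 S. cerevisiae α-glucosidase with p-nitrophenyl-α-D-glucopyranoside substrate fixed at 1 mM (above Km, saturating). Inhibitor was tested across a 10^-3–10^-9 M range. IC50 was obtained by nonlinear regression of the concentration–inhibition data.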

Saccharomyces cerevisiae [2] = test: Inhibition of Saccharomyces cerevisiae alpha-glucosidase at 1 mM using […] preincubated for 5 mins followed by substrate addition and measured after 15 mins relative to control; conditions: in the assay text read “p-nitrophenyl alpha-D-glucopyranoside” for “p-nitrophenyl beta-D-glucopyranoside”
In short: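 Single-concentration screen at 1 mM against S. cerevisiae α-glucosidase. p-Nitrophenyl-α-D-glucopyranoside substrate was fixed at 1 mM, well above the Km determined in fixed-time runs, to saturate the enzyme. Inhibition is relative to the negative control, with significance by Student t-test (p < 0.05).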

Rattus norvegicus [3] = test: In vivo inhibition of intestinal maltase-glucoamylase in Wistar rat assessed as reduction in postprandial hyperglycemia at 2.2 mg/kg, po pretreated for 30 mins followed by maltose challenge and measured after 30 to 120 mins by OMTT; assay type: functional, organism-based
In short: (§1)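 Male Wistar rats received the test agent per os at the dose in the line, then a 2 g/kg maltose load. Blood glucose was followed after the maltose challenge. n = 5 per group, reported as m ± SEM. Comparisons were by 1-way ANOVA against vehicle and the reference group.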

Saccharomyces cerevisiae [4] = test: Potency index, ratio of acarbose IC50 to test compound IC50 for Saccharomyces cerevisiae alpha-glucosidase
Alpha glucosidase = Alpha glucosidase (Homo sapiens, UniProt O43451+P10253+P14410+Q2M2H8); test: Inhibition of alpha-glucosidase (unknown origin) using p-nitrophenyl beta-D-glucopyranoside as substrate measured after 20 mins; assay type: protein assay
Rattus norvegicus [5] = test: In vivo inhibition of intestinal maltase-glucoamylase in Wistar rat assessed as reduction in postprandial hyperglycemia at 5 mg/kg, po pretreated for 30 mins followed by maltose challenge and measured after 30 to 120 mins by OMTT; assay type: functional, organism-based; in short: as §1

| IC50 [1] [µM] | inhibition (Saccharomyces cerevisiae [2]) [%] | SMILES | further results |
| --- | --- | --- | --- |
| 950 | 69 | Clc1ccc(C2=CC(c3ccccc3)c3ccccc3O2)cc1 (configuration not stated) |  |
| 898 | 47.6 | Cc1ccc(C2=CC(c3ccc(Cl)cc3)c3c(ccc4ccccc34)O2)cc1 (configuration not stated) |  |
| > 1000 | 43.7 | COc1ccc(C2C=C(c3ccccc3)Oc3ccc4ccccc4c32)cc1OC (configuration not stated) |  |
|  | 18.3 | Clc1ccc(C2C=C(c3ccccc3)Oc3ccc4ccccc4c32)cc1 (configuration not stated) |  |
| 649 | 91.7 | CCc1ccc(C2=CCc3c(ccc4ccccc34)O2)cc1 |  |
|  | 36.1 | COc1ccc(C2C=C(c3ccc(O)cc3)Oc3ccc4ccccc4c32)cc1 (configuration not stated) |  |
|  | 19.7 | COc1ccc(C2CCc3c(ccc4ccccc34)O2)cc1 (configuration not stated) |  |
| 62.3 | 60.8 | C1=C(c2ccccc2)Oc2ccccc2C1c1ccccc1 (configuration not stated) | inhibition (Rattus norvegicus [3]): Active; Ratio IC50 (Saccharomyces cerevisiae [4]): 9 |
|  |  | Oc1cc(O)c2c(c1)O[C@@H](c1ccc(O)c(O)c1)[C@H](O)C2 [(-)-CATECHIN] | IC50 (Alpha glucosidase): 53.8 µM |
|  | 14.9 | Clc1ccc(C2=CC(c3ccc(Cl)cc3)c3c(ccc4ccccc34)O2)cc1 (configuration not stated) |  |
|  | 10.8 | C1=C(c2ccccc2)Oc2ccc3ccccc3c2C1 |  |
| 544 | 55.8 | C[C@H]1O[C@H](O[C@H]2[C@H](O)[C@@H](O)[C@@H](O[C@H]3[C@H](O)[C@@H](O)C(O)O[C@@H]3CO)O[C@@H]2CO)[C@H](O)[C@@H](O)[C@@H]1N[C@H]1C=C(CO)[C@@H](O)[C@H](O)[C@H]1O (some centres not stated) [ACARBOSE] | inhibition (Rattus norvegicus [5]): Active |
|  | 39.6 | C1=C(c2ccccc2)Oc2ccc3ccccc3c2C1c1ccccc1 (configuration not stated) |  |
